Assay [1] deals with Mus musculus. Briefly: Protective effect against adenine-induced chronic renal failure in Kunming mouse assessed as weight growth rate at 200 mg/kg, ig qd administered for 4 successive weeks measured 24 hrs post last dose (reference value: 32.42 +/- 1.43%). The assay is classed as functional. The essentials:
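Male Kunming mice (20 ± 5 g) kept on a 12 h light/dark cycle at 18–20 °C on a standard diet. CRF induced by chronic dietary adenine. Test material given orally at 100 or 200 mg kg–1, alone or with Haikunshenxi capsule, alongside normal, model and capsule-only groups; ten mice per group. Weight growth rate recorded in %, kidney index in mg g–1.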

For assay [2], the system named is Mus musculus. Nature of the assay: Protective effect against adenine-induced chronic renal failure in Kunming mouse assessed as weight growth rate at 100 mg/kg, ig qd administered for 4 successive weeks measured 24 hrs post last dose (reference value: 32.42 +/- 1.43%). In kind it is functional. The essentials: (§1)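 Male Kunming mice (20 ± 5 g) were housed on a 12 h light/dark cycle at 18–20 °C. Chronic renal failure was induced by long-term dietary adenine. The melanin was given orally at 100 or 200 mg kg–1, alone or with Haikunshenxi capsule as positive drug, with ten mice per group. Weight growth rate (%) and kidney index (mg g–1) were recorded.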

The test system of assay [3] is Mus musculus. Briefly: Protective effect against adenine-induced chronic renal failure in Kunming mouse assessed as nephridial MDA levels at 100 mg/kg, ig qd administered for 4 successive weeks with haikunshenxi capsule by thiobarbituric acid method (reference value: 5.05 +/- 0.15 nmol/ml). The assay is classed as functional.
Assay [4] has as its system Mus musculus. Briefly: Protective effect against adenine-induced chronic renal failure in ig dosed Kunming mouse assessed as increase in nephridial GSH-PX levels administered as qd for 4 successive weeks with haikunshenxi capsule by colorimetric method. In kind it is functional, organism-based. In a few lines: (§2)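 Male Kunming mice (20 ± 5 g) given dietary adenine to induce CRF, then dosed orally at 100 or 200 mg kg–1, with or without Haikunshenxi capsule; n = 10 per group. Kidney homogenate assayed for SOD and CAT (U mg–1 protein), GSH-Px (U L–1), GSH (mg g–1 protein) and MDA (nmol mL–1).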

The test system of assay [5] is Mus musculus. Nature of the assay: Protective effect against adenine-induced chronic renal failure in Kunming mouse assessed as appearance of complete kidney tubules at 100 mg/kg, ig qd administered for 4 successive weeks by haematoxylin and eosin dye-based optical microscopic method. The assay is classed as functional, organism-based. The essentials: (§3)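 Kidneys were taken from male Kunming mice given an adenine diet plus oral melanin (100 or 200 mg kg–1), with or without Haikunshenxi capsule, ten per group. Histological sections were examined at 400× for glomeruli, tubules, adenine crystals, tubular atrophy and interstitial fibrosis.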

Assay [6] has as its system Mus musculus. Briefly: Protective effect against adenine-induced chronic renal failure in Kunming mouse assessed as nephridial GSH levels at 200 mg/kg, ig qd administered for 4 successive weeks with haikunshenxi capsule by colorimetric method (reference value: 3.05 +/- 0.11 mg/g). The assay is classed as functional.
Assay [7] relates to Mus musculus. Briefly: Protective effect against adenine-induced chronic renal failure in ig dosed Kunming mouse assessed as increase in nephridial SOD levels administered as qd for 4 successive weeks with haikunshenxi capsule by hydroxylamine method. The assay is classed as functional, organism-based. The essentials:
as §2

Assay [8] concerns Mus musculus. Briefly: Protective effect against adenine-induced chronic renal failure in ig dosed Kunming mouse assessed as increase in total protein levels in serum administered as qd for 4 successive weeks by coomassie brilliant blue method. The assay is classed as functional, organism-based. In a few lines: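 Adenine-fed CRF model in male Kunming mice (20 ± 5 g) housed at 18–20 °C on a 12 h light/dark cycle. Oral dosing at 100 or 200 mg kg–1, with or without Haikunshenxi capsule; ten mice per group. Serum creatinine, BUN, total protein and albumin measured, each group compared with the model group.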

Assay [9] has as its system Mus musculus. Nature of the assay: Protective effect against adenine-induced chronic renal failure in Kunming mouse assessed as nephridial TNF-alpha levels at 200 mg/kg, ig qd administered for 4 successive weeks with haikunshenxi capsule (reference value: 250.15 +/- 8.10 pg/ml). In kind it is functional.
Assay [10] deals with Mus musculus. Nature of the assay: Protective effect against adenine-induced chronic renal failure in Kunming mouse assessed as reduction in interstitial fibrosis at 200 mg/kg, ig qd administered for 4 successive weeks with haikunshenxi capsule by haematoxylin and eosin dye-based optical microscopic method. In kind it is functional, organism-based. The essentials:
as §3

Assay [11] relates to Mus musculus. Nature of the assay: Protective effect against adenine-induced chronic renal failure in ig dosed Kunming mouse assessed as reduction in kidney index administered as qd for 4 successive weeks measured 24 hrs post last dose.
Assay [12] has as its system Mus musculus. Briefly: Protective effect against adenine-induced chronic renal failure in Kunming mouse assessed as nephridial IL-1beta levels at 200 mg/kg, ig qd administered for 4 successive weeks with haikunshenxi capsule (reference value: 18.34 +/- 0.25 pg/ml). The assay is classed as functional.
For assay [13], the system named is Mus musculus. Nature of the assay: Protective effect against adenine-induced chronic renal failure in ig dosed Kunming mouse assessed as increase in nephridial CAT levels administered as qd for 4 successive weeks with haikunshenxi capsule by visible spectrometry method. In kind it is functional, organism-based. The essentials: as §2
In assay [14] the test system is Mus musculus. Briefly: Protective effect against adenine-induced chronic renal failure in Kunming mouse assessed as nephridial SOD levels at 200 mg/kg, ig qd administered for 4 successive weeks by hydroxylamine method (reference value: 30.45 +/- 1.12 U/mg). The assay is classed as functional.
Assay [15] concerns Mus musculus. Nature of the assay: Protective effect against adenine-induced chronic renal failure in ig dosed Kunming mouse assessed as increase in nephridial GSH levels administered as qd for 4 successive weeks by colorimetric method. The assay is classed as functional, organism-based. The essentials:
as §2

The subject of assay [16] is Mus musculus. Briefly: Protective effect against adenine-induced chronic renal failure in Kunming mouse assessed as nephridial CAT levels at 100 mg/kg, ig qd administered for 4 successive weeks by visible spectrometry method (reference value: 44.13 +/- 1.25 U/mg). In kind it is functional.
The test system of assay [17] is Mus musculus. Briefly: Protective effect against adenine-induced chronic renal failure in ig dosed Kunming mouse assessed as decrease in nephridial MDA levels administered as qd for 4 successive weeks with haikunshenxi capsule by thiobarbituric acid method. In kind it is functional, organism-based. In a few lines:
as §2

Assay [18] relates to Mus musculus. Briefly: Protective effect against adenine-induced chronic renal failure in Kunming mouse assessed as appearance of complete glomeruli in kidney at 100 mg/kg, ig qd administered for 4 successive weeks by haematoxylin and eosin dye-based optical microscopic method. In kind it is functional, organism-based. The essentials: as §3
The test system of assay [19] is Mus musculus. Briefly: Protective effect against adenine-induced chronic renal failure in Kunming mouse assessed as reduction in renal tubular atrophy at 200 mg/kg, ig qd administered for 4 successive weeks by haematoxylin and eosin dye-based optical microscopic method. The assay is classed as functional, organism-based. The essentials: as §3
Assay [20] concerns Mus musculus. Nature of the assay: Protective effect against adenine-induced chronic renal failure in Kunming mouse assessed as kidney index at 100 mg/kg, ig qd administered for 4 successive weeks with haikunshenxi capsule measured 24 hrs post last dose (reference value: 1.94 +/- 0.03 mg/g). In kind it is functional. The essentials: as §1
Assay [21] has as its system Mus musculus. Briefly: Protective effect against adenine-induced chronic renal failure in ig dosed Kunming mouse assessed as decrease in nephridial IL-6 levels administered as qd for 4 successive weeks. In kind it is functional, organism-based. In a few lines: (§4)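 CRF model made by chronic dietary adenine in male Kunming mice (20 ± 5 g); oral dosing at 100 or 200 mg kg–1, alone or with Haikunshenxi capsule; ten mice per group. Kidney tissue TNF-α, IL-1β and IL-6 measured as pg per mg protein, and iNOS activity as U mg–1 protein.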

Assay [22] concerns Mus musculus. Nature of the assay: Protective effect against adenine-induced chronic renal failure in Kunming mouse assessed as nephridial MDA levels at 200 mg/kg, ig qd administered for 4 successive weeks with haikunshenxi capsule by thiobarbituric acid method (reference value: 5.05 +/- 0.15 nmol/ml). In kind it is functional.
Assay [23] concerns Mus musculus. Briefly: Protective effect against adenine-induced chronic renal failure in ig dosed Kunming mouse assessed as decrease in nephridial IL-1beta levels administered as qd for 4 successive weeks. The assay is classed as functional, organism-based. In a few lines:
as §4

Molecules are shown by their SMILES. Active and inactive are the calls of the source. The rule behind the calls is not given here.

`Cc1c(=O)c(=O)c2c3c[nH]c4c(C)c(=O)c(=O)c(c5c[nH]c1c52)c43`: the Activity is 52.68% in assay [1]; 50.12% in assay [2]; 3.05 nmol/mL in assay [3]; “Dose-dependent effect” in assay [4]; 5.38 mg/g in [6]; “Dose-dependent effect” in assay [7]. The Activity entry is “Dose-dependent effect” in [8]; 84.35 pg/mL in assay [9]; “Dose-dependent effect” in [11]; 13.81 pg/mL in assay [12]; “Dose-dependent effect” in assay [13]; 38.25 U/mg in [14]. In addition, the Activity result in assay [15] was “Dose-dependent effect”; in [16] it was 60.53 U/mg; in assay [17], “Dose-dependent effect”; in [20] it was 1.18 mg/g; in assay [21], “Dose-dependent effect”; in assay [22], 2.88 nmol/mL. For the same compound, the Activity result in [23] is “Dose-dependent effect”. For the same compound, the outcome in assay [5], in assay [10], in assay [18] and in assay [19] was Active.
